Results reported in ChEMBL document CHEMBL1138609, “Amiloride derived inhibitors of acid-sensing ion channel-3 (ASIC3)” (Bioorg Med Chem Lett, 2009).
Calls of active or inactive are those of the source. The calls are words filed in the database; no cut-off is given here.

Key:
[1] = target: T1, Acid-sensing ion channel 3 (Homo sapiens) (UniProt Q9UHC3); assay: Inhibition of ASIC3 assessed as inhibition of peak current at 1 uM by patch clamp electrophysiology relative to baseline
T1 sequence (whole entry): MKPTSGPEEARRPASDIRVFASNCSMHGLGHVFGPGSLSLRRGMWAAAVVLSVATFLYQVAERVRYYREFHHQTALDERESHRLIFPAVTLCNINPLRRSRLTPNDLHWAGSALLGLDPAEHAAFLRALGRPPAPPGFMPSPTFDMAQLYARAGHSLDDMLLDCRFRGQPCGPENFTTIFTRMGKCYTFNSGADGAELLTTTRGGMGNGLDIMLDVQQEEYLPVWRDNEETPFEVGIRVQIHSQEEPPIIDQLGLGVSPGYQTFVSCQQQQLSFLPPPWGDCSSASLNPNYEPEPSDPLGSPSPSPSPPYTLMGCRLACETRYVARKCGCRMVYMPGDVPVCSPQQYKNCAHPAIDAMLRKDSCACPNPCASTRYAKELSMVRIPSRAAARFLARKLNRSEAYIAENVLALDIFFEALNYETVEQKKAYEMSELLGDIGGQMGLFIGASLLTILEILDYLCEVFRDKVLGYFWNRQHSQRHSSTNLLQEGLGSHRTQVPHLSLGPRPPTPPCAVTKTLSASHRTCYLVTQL
How it was run: (§1)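 Automated patch clamp on ASIC3 channels, used both for single-dose screening and for multi-dose follow-up. Extracellular solution: 150 NaCl, 5 KCl, 2 CaCl2, 1 MgCl2, 12 dextrose, with HEPES pH 7.4 or MES pH 5.5. Compound applied 120 s before acid. Peak current compared with vehicle or baseline peak; N = 3.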

[2] = target: T1, Acid-sensing ion channel 3 (Homo sapiens); assay: Inhibition of ASIC3 at 20 uM assessed as inhibition of peak current by patch clamp electrophysiology relative to baseline; how it was run: as §1
Rattus norvegicus [3] = species on record: Rattus norvegicus; assay: activity against Sprague-Dawley rat complete Freund's adjuvant-induced inflammatory pain model assessed as reversal of mechanical hypersensitivity after 30 mins
Rattus norvegicus [4] = assay: activity against Sprague-Dawley rat complete Freund's adjuvant-induced inflammatory pain model assessed as reversal of mechanical hypersensitivity at 30 mg/kg, ip after 30 mins
[5] = Drug level in Sprague-Dawley rat brain after 30 mins; type: ADME, tissue-based; conditions: read-out: Drug uptake
How it was run: (§2)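 Rats from the CFA inflammatory pain study were sampled 30 min after dosing. Average concentrations were measured in plasma and in brain.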

[6] = Plasma concentration in Sprague-Dawley rat after 30 mins; type: ADME, cell-free; how it was run: as §2
[7] = target: T2, Acid-sensing ion channel 3 (Rattus norvegicus, UniProt O35240); assay: Inhibition of rat ASIC3 assessed as inhibition of peak current by patch clamp electrophysiology; how it was run: as §1
T2 sequence (O35240 whole entry): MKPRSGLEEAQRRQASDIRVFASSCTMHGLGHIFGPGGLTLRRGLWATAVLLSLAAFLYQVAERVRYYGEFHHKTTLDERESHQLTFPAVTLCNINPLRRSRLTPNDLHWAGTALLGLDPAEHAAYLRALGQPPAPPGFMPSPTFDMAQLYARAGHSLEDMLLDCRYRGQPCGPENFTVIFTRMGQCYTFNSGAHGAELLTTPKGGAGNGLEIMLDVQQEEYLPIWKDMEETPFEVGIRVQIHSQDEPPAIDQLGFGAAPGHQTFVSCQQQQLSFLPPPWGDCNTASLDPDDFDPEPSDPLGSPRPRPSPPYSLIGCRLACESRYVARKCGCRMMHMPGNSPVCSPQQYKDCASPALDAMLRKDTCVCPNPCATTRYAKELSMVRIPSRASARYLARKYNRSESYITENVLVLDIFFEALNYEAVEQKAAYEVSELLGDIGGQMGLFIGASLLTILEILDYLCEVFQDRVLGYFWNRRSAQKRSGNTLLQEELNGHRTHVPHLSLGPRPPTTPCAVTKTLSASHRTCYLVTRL

[8] = target: T3, Acid-sensing ion channel 3 (Homo sapiens, UniProt Q9UHC3); assay: Inhibition of ASIC3 assessed as inhibition of peak current by patch clamp electrophysiology; how it was run: as §1
T3 sequence (Q9UHC3 whole entry): T1 sequence (whole entry)

inhibition [1] | inhibition [2] | Structure (SMILES) | other results
34% |  | NC(N)=NC(=O)c1nc(Cl)c(Oc2ccc3ccccc3n2)nc1N | 
58% | 90% | NC(N)=NC(=O)c1ncc(-c2cccc(-c3ccsc3)c2)nc1N | 
47% | 94% | NC(N)=NC(=O)c1nc(Cl)c(Nc2cccc(Cl)c2)nc1N | 
72% |  | NC(N)=NC(=O)c1ncc(-c2cccc(-c3ccccc3)c2)nc1N | Activity (Rattus norvegicus [3]): Dose-dependent effect; Activity (Rattus norvegicus [4]): Active; concentration at 0.5 h [5]: 79 nM; concentration at 0.5 h [6]: 2900 nM; IC50 [7]: 950 nM; IC50 [8]: 490 nM
11% |  | NC(N)=NC(=O)c1nc(Cl)c(Oc2cc3ccccc3cn2)nc1N | 
26% | 92% | NC(N)=NC(=O)c1nc(Cl)c(NCc2ccccc2F)nc1N | 
 | 25% | NC(N)=NC(=O)c1nc(Cl)c(Nc2ccccn2)nc1N | 
32% | 91% | CCCN(C)c1nc(N)c(C(=O)N=C(N)N)nc1Cl | 
32% |  | NC(N)=NC(=O)c1nc(Cl)c(Oc2ccc3cccnc3c2)nc1N | 
30% | 82% | NC(N)=NC(=O)c1ncc(-c2cccc(-c3ccoc3)c2)nc1N | 
 | 60% | NC(N)=NC(=O)c1nc(Cl)c(N2CCOCC2)nc1N | 
46% |  | NC(N)=NC(=O)c1nc(Cl)c(NCCc2cccc(F)c2)nc1N | 
 | 78% | NC(N)=NC(=O)c1nc(Cl)c(NC2CC2)nc1N | 
6% |  | NC(N)=NC(=O)c1ncc(-c2ccc3ccccc3c2)nc1N | 
34% |  | NC(N)=NC(=O)c1nc(Cl)c(NCCc2ccccc2F)nc1N | 
46% | 97% | NC(N)=NC(=O)c1nc(Cl)c(NCc2ccc(Cl)cc2)nc1N | 
 | 85% | NC(N)=NC(=O)c1nc(Cl)c(N2CCCCC2)nc1N | 
37% | 91% | CN(C)c1nc(N)c(C(=O)NC(=N)N)nc1Cl | 
31% | 90% | NC(N)=NC(=O)c1nc(Cl)c(NCc2ccccc2Cl)nc1N | 
4% |  | NC(N)=NC(=O)c1ncc(Cc2ccccc2)nc1N | 

inhibition [1] | inhibition [2] | Structure (SMILES) | other results
 | 57% | CN(c1nc(N)c(C(=O)N=C(N)N)nc1Cl)C1CCCCC1 | 
39% | 95% | Cc1cc(C)cc(-c2cnc(C(=O)N=C(N)N)c(N)n2)c1 | 
46% | 94% | N=C(N)NC(=O)c1nc(Cl)c(NCCc2ccccc2)nc1N | 
28% | 96% | NC(N)=NC(=O)c1nc(Cl)c(NCC2CCCCC2)nc1N | 
8% |  | NC(N)=NC(=O)c1ncc(-c2ccccc2-c2ccccc2)nc1N | 
 |  | N=C(N)NC(=O)c1ncc(-c2cccc(-c3ccsc3)c2)nc1N | IC50 [8]: 640 nM
14% |  | NC(N)=NC(=O)c1nc(Cl)c(Nc2ccncc2)nc1N | 
 | 51% | CN1CCN(c2nc(N)c(C(=O)N=C(N)N)nc2Cl)CC1 | 
11% |  | NC(N)=NC(=O)c1nc(Cl)c(Sc2ccccc2)nc1N | 
23% | 90% | NC(N)=NC(=O)c1nc(Cl)c(Oc2ccccc2)nc1N | 
12% |  | CSc1nc(N)c(C(=O)N=C(N)N)nc1Cl | 
23% |  | NC(N)=NC(=O)c1ncc(-c2ccsc2)nc1N | 
44% |  | NC(N)=NC(=O)c1nc(Cl)c(NCC2CCc3ccccc3C2)nc1N (stereo unspecified) | 
21% |  | COc1nc(N)c(C(=O)N=C(N)N)nc1Cl | 
52% | 96% | NC(N)=NC(=O)c1nc(Cl)c(N2CCc3ccccc3C2)nc1N | 
41% |  | NC(N)=NC(=O)c1nc(Cl)c(Nc2ccc3ncccc3c2)nc1N | 
29% | 90% | NC(N)=NC(=O)c1nc(Cl)c(NCc2cccc(F)c2)nc1N | 
33% | 91% | NC(N)=NC(=O)c1nc(Cl)c(Oc2ccc3ccccc3c2)nc1N | 
62% | 98% | NC(N)=NC(=O)c1nc(Cl)c(Nc2ccc3ccccc3c2)nc1N | IC50 [8]: 510 nM
7% |  | NC(N)=NC(=O)c1ncc(-c2ccc(-c3ccccc3)cc2)nc1N | 

inhibition [1] | inhibition [2] | Structure (SMILES) | other results
16% | 78% | C=CCNc1nc(N)c(C(=O)N=C(N)N)nc1Cl | 
24% | 91% | CCCNc1nc(N)c(C(=O)N=C(N)N)nc1Cl | 
32% |  | NC(N)=NC(=O)c1nc(Cl)c(NCCc2ccc(F)cc2)nc1N | 
21% |  | NC(N)=NC(=O)c1ncc(-c2cccc3ccccc23)nc1N | 
9% |  | NC(N)=NC(=O)c1nc(Cl)c(OCc2ccc3ccccc3c2)nc1N | 
50% |  | NC(N)=NC(=O)c1nc(Cl)c(Nc2ccc(C(F)(F)F)cc2)nc1N | 
46% | 89% | NC(N)=NC(=O)c1nc(Cl)c(N2CCc3ccccc32)nc1N | 
 | 74% | NC(N)=NC(=O)c1nc(Cl)c(NCC(F)(F)F)nc1N | 
35% |  | NC(N)=NC(=O)c1ncc(-c2ccccc2)nc1N | 
44% | 95% | NC(N)=NC(=O)c1nc(Cl)c(Nc2ccccc2)nc1N | 
28% |  | NC(N)=NC(=O)c1nc(Cl)c(Nc2cnc3ccccc3c2)nc1N | 
 | 9% | NC(N)=NC(=O)c1nc(Cl)c(O)nc1N | 
27% | 93% | NC(N)=NC(=O)c1nc(Cl)c(NCc2ccc3ccccc3c2)nc1N | 
12% | 84% | NC(N)=NC(=O)c1nc(Cl)c(N2CCCC2)nc1N | 
 | 51% | N=C(N)NC(=O)c1nc(Cl)c(N2CCCCCC2)nc1N | 
 | 48% | CC(C)(C)Nc1nc(N)c(C(=O)N=C(N)N)nc1Cl | 
12% |  | NC(N)=NC(=O)c1nc(Cl)c(Sc2ccc3ccccc3c2)nc1N | 
21% | 92% | NC(N)=NC(=O)c1nc(Cl)c(NC2CCCCC2)nc1N | 

Structure (SMILES) | inhibition [1] | inhibition [2] | other results
N=C(N)NC(=O)c1nc(Cl)c(N)nc1N [AMILORIDE] | 22% | 65% | IC50 [8]: 4400 nM
